This note sets out measurements from ChEMBL document CHEMBL1121836, “Effect of structural change on acute toxicity and antiinflammatory activity in a series of imidazothiazoles and thiazolobenzimidazoles” (J Med Chem, 1981).

As usually defined, the LD50 is the dose at which mortality reaches 50%. A higher LD50 goes with lower toxicity. The ED50 is the dose that gives a 50% effect, or the effect in half of the subjects. Higher therefore signals a need for a large dose.

Where “and” joins values, the source holds several entries; their conditions need not be identical. Equal entries are not always repeated.

For data set [1], the species on record is Mus musculus. In words: (§1) Compound was evaluated for the toxicity in mice. The class given is organism-based. To be noted: in vivo.
The subject of data set [2] is Mus musculus. Kind of data set: Compound was evaluated for the percent reduction of carrageenan induced edema in mice at dose of 25 mg/kg. The format is functional.
Data set [3] relates to Mus musculus. Kind of data set: Compound was evaluated for the percent reduction of carrageenan induced edema in mice at dose of 50 mg/kg. The format is functional. On the technique in general: In the carrageenan paw model, swelling and tenderness develop within hours.
Data set [4] concerns Rattus norvegicus. Kind of data set: Compound was evaluated in the developed adjuvant arthritis assay at a dose of 10 mg/kg for the percent reduction of carrageenan induced edema (LHF) on 21st day. The format is functional. Put shortly: (§2)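 Rats received 0.1 mL heat-killed Mycobacterium tuberculosis suspension (3.5 mg/mL) into the left hind footpad on day 1. On day 20, animals with developed arthritis (all four paws swollen, tail and ears involved) were used. Oral gavage in 0.25% methylcellulose (0.005 mL/g) on days 20 and 22. Hind paw volumes were recorded daily on days 20–23. Mean group volume is expressed as percent change from day 20.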

Data set [5] deals with Rattus norvegicus. In words: Compound was evaluated in the developed adjuvant arthritis assay at a dose of 10 mg/kg for the percent reduction of carrageenan induced edema (LHF) on 22nd day. The format is functional. Put shortly: as §2
Data set [6] has as its system Rattus norvegicus. In words: Compound was evaluated in the developed adjuvant arthritis assay at a dose of 10 mg/kg for the percent reduction of carrageenan induced edema (LHF) on 23rd day. The class given is functional. Put shortly: as §2
Data set [7] relates to Rattus norvegicus. Kind of data set: Compound was evaluated in the developed adjuvant arthritis assay at a dose of 3 mg/kg for the percent reduction of carrageenan induced edema (LHF) on 22nd day. The format is functional. Put shortly:
as §2

Data set [8] concerns Rattus norvegicus. Kind of data set: Compound was evaluated in the developed adjuvant arthritis assay at a dose of 3 mg/kg for the percent reduction of carrageenan induced edema (LHF) on 23rd day. The format is functional. Put shortly:
as §2

The test system of data set [9] is Rattus norvegicus. Kind of data set: Compound was evaluated in the developed adjuvant arthritis assay at a dose of 30 mg/kg for the percent reduction of carrageenan induced edema (LHF) on 21st day. The format is functional. Put shortly: as §2
Data set [10] concerns Rattus norvegicus. Kind of data set: Compound was evaluated in the developed adjuvant arthritis assay at a dose of 30 mg/kg for the percent reduction of carrageenan induced edema (LHF) on 22nd day. The format is functional. The essentials: as §2
Data set [11] deals with Rattus norvegicus. Kind of data set: Compound was evaluated in the developed adjuvant arthritis assay at a dose of 30 mg/kg for the percent reduction of carrageenan induced edema (LHF) on 23rd day. The format is functional. The essentials: as §2
Data set [12] has as its system Rattus norvegicus. Kind of data set: Compound was evaluated in the developed adjuvant arthritis assay at a dose of 3 mg/kg for the percent reduction of carrageenan induced edema (LHF) on 21st day. The class given is functional. The essentials:
as §2

Data set [13] relates to Mus musculus. In words: Percent analgesia in phenylquinone writhing assay at 1 mg/kg. The format is functional. Put shortly:
(§3)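 Groups of 10 male mice were dosed orally with compound dissolved or suspended in 0.25% methylcellulose (0.25 mL per mouse). After the designated interval they were challenged ip with 0.25 mL of 0.02% phenylquinone in aqueous ethanol (95:5). Read-out is the percentage of mice protected from writhing.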
For orientation: Writhing tests count abdominal constrictions after an irritant is injected.

Data set [14] concerns Mus musculus. Kind of data set: Percent analgesia in phenylquinone writhing assay at 3 mg/kg. The format is functional. The essentials:
as §3

The test system of data set [15] is Mus musculus. Kind of data set: Percent analgesia in phenylquinone writhing assay at 0.3 mg/kg. The class given is functional. The essentials: as §3
The species named for data set [16] is Mus musculus. Kind of data set: Dose giving one-half of average maximal [40%] response in carrageenan assay. The class given is functional.
The species entered for data set [17] is Mus musculus. In words: Dose giving one-half of average maximal [40%] response in phenylquinone writhing assay. The class given is functional.
Data set [18] in a line: as §1. The format is organism-based. To be noted: mouse, in vivo.
In data set [19] the test system is Mus musculus. Kind of data set: Compound was evaluated for the percent reduction of carrageenan induced edema in mice at dose of 0.3 mg/kg. The class given is functional.
Data set [20] concerns Mus musculus. In words: Compound was evaluated for the percent reduction of carrageenan induced edema in mice at dose of 1.0 mg/kg. The class given is functional.
Data set [21] deals with Mus musculus. In words: Compound was evaluated for the percent reduction of carrageenan induced edema in mice at dose of 3.0 mg/kg. The class given is functional.
Data set [22] is filed under the species Mus musculus. Kind of data set: Neurotoxic dose that causes minimal recognizable neurotoxicity in 50% of animals tested. The format is functional. The essentials:
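Mice dosed orally or intraperitoneally; neurotoxicity scored on five end points, including a positional sense test in which a hind leg lowered over a table edge should be quickly lifted back to a normal position. NTD50 is the dose giving minimal recognizable neurotoxicity in 50% of animals tested.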

The subject of data set [23] is Rattus norvegicus. Kind of data set: Compound was evaluated in the developed adjuvant arthritis assay at a dose of 0.3 mg/kg for the percent reduction of carrageenan induced edema (LHF) on 22nd day. The format is functional. The essentials:
as §2

The test system of data set [24] is Rattus norvegicus. Kind of data set: Compound was evaluated in the developed adjuvant arthritis assay at a dose of 0.3 mg/kg for the percent reduction of carrageenan induced edema (LHF) on 23rd day. The format is functional. Put shortly: as §2
The subject of data set [25] is Rattus norvegicus. In words: Compound was evaluated in the developed adjuvant arthritis assay at a dose of 1 mg/kg for the percent reduction of carrageenan induced edema (LHF) on 21nd day. The format is functional. Put shortly: as §2
Data set [26] concerns Rattus norvegicus. Kind of data set: Compound was evaluated in the developed adjuvant arthritis assay at a dose of 1 mg/kg for the percent reduction of carrageenan induced edema (LHF) on 22nd day. The format is functional. The essentials: as §2
Data set [27] relates to Rattus norvegicus. Kind of data set: Compound was evaluated in the developed adjuvant arthritis assay at a dose of 1 mg/kg for the percent reduction of carrageenan induced edema (LHF) on 23rd day. The format is functional. Put shortly:
as §2

The species named for data set [28] is Rattus norvegicus. Kind of data set: Ulcerogenic dose that produced gastric lesions, ulcers and/or hemorrhage in 50% of the animals tested. The class given is functional, Stomach. Put shortly: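 Ten male Sprague–Dawley rats (ca. 160 g) were fasted 24 h with water available, then dosed po with compound or vehicle. At 4 h they were killed with CO2, and stomachs were opened along the greater curvature. A nonbiased observer scored ulcers, pitting or hemorrhagic spots. UD50 (lesions in 50% of animals) was determined by Litchfield–Wilcoxon.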

A short description of data set [29]: Lethal dose evaluated in NPP assay. The class given is toxicity, organism-based. As to conditions: mouse, in vivo.

`CC1=CSC2=NC3CCCCC3N12` (trans isomer): the LD50 in the data set filed under Mus musculus [1] worked out at 20 mg/kg. Further, the Reduction in the data set with Mus musculus [2] was found to be 76%; with Mus musculus [3], 100%; with Rattus norvegicus [4], 10%; with Rattus norvegicus [5] it was 18%; in the data set on Rattus norvegicus [6], 19%; in the data set on Rattus norvegicus [7], 2%. The Reduction with Rattus norvegicus [8] is 2%; in the data set on Rattus norvegicus [9] it was 10%; in the data set with Rattus norvegicus [10], 19%; in the data set on Rattus norvegicus [11], 18%; in the data set with Rattus norvegicus [12] it was 0%.

`COc1ccc2c(c1)c(CC(=O)O)c(C)n2C(=O)c1ccc(Cl)cc1` [INDOMETHACIN]: the Analgesia in the data set on Mus musculus [13] came out at 60%; in the data set with Mus musculus [14] it was 70%; in the data set with Mus musculus [15], 20%. Also, the ED50 in the data set listed under Mus musculus [16] and in the data set listed under Mus musculus [17] was 1 mg/kg throughout. Besides, the LD50 in data set [18] and in [29] was 160 mg/kg throughout. Further, the Reduction is 11% in the data set with Mus musculus [19]; 22% with Mus musculus [20]; 39% with Mus musculus [21]; 21% in the data set with Rattus norvegicus [23]; 13% and 19% in the data set with Rattus norvegicus [24]; 21% with Rattus norvegicus [25]. Moreover, the Reduction turned out to be 29% in the data set with Rattus norvegicus [26]; 29% with Rattus norvegicus [27]; 25% in the data set on Rattus norvegicus [7]; 35% in the data set with Rattus norvegicus [8]; 17% with Rattus norvegicus [12]. The compound further displayed an NTD50 in the data set listed under Mus musculus [22] of 110 mg/kg. The compound also gave a UD50 in the data set filed under Rattus norvegicus [28] of 6 mg/kg.
